Like-named read-outs stand apart in the source and are kept apart here.
Tests used:
human BCKDK [1] = target: T1, human BCKDK (Homo sapiens, UniProt O14874); test: BCKDK biochemical assay; settings: for maximum BCKDK inhibition in the biochemical assay: plateau of inhibition curve
Method in brief: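 BCKDK freed of MBP tag by TEV cleavage. 11-point half-log test compound series (final 300 μM to 3 nM, 1% DMSO), in duplicate. Reaction started with 50 nM lipoylated fusion substrate plus 15 or 200 μM ATP; 90 min at RT. EDTA stop; Eu-anti-His/anti-pE1/ULight TR-FRET read at 665 nm. IC50 from four-parameter logistic fit.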

PDK1 = PDK1 (Homo sapiens, UniProt Q15118); test: PDK1 biochemical assay
Method in brief: (§1)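 Kinetic fluorescence assay (ex 360/em 485 nm) at 30 °C for 240 min using N-terminal GST-tagged kinase at 10 nM. PDK1 (aa 1–436): 6.0 μM ATP, 15 μM AQT0895. PDK4 (aa 1–411): 97 μM ATP, AQT0872. Eleven threefold dilutions (100 μM–1.7 nM final, 2% DMSO), run in duplicate, with a 30 min preincubation before enzyme. No-enzyme background subtracted. IC50 by four-parameter fit of initial rates.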

AT1R = settings: read-out: AT1R Kd; cited from earlier work
human BCKDK [2] = target: T1, human BCKDK; type: binding
Method in brief: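 BCKDK biotinylated with BirA during TEV cleavage, then immobilized. At least six twofold dilutions injected at 30 μl/min: 120 s association, ≥300 s dissociation. Double reference subtraction using blank injections. For competition, the same series was run with 20 μM radicicol or 20 μM BT2 in running buffer; reduced signal was read as shared site.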

BCKDK = settings: read-out: Ki as ATP competitive inhibitor of BCKDK; cited from earlier work
PDK4 = PDK4 (Homo sapiens, UniProt Q16654); test: PDK4 biochemical assay
Method in brief: as §1

[3] = tested on: BCKD–BCKDK complex purified from rat liver; settings: read-out: in vitro IC50 to inhibit the BCKD–BCKDK complex, 500 μM ATP; cited from earlier work
[4] = Biochemical IC50, ATP concentration of 15 μM
[5] = Biochemical IC50 at 200 μM ATP, 200 μM ATP

Chain of PDK4 (Q16654 whole entry): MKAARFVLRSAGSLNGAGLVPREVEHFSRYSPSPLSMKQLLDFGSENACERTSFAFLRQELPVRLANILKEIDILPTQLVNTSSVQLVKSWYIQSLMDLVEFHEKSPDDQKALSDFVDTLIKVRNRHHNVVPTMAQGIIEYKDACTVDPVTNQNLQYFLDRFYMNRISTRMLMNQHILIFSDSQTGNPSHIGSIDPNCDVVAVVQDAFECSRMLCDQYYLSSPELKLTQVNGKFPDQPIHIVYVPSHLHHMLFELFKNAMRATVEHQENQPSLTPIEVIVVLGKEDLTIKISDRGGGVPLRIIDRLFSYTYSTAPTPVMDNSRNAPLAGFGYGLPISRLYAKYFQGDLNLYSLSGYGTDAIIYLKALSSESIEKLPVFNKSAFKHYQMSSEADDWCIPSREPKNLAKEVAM
Chain of PDK1 (Q15118 29-436): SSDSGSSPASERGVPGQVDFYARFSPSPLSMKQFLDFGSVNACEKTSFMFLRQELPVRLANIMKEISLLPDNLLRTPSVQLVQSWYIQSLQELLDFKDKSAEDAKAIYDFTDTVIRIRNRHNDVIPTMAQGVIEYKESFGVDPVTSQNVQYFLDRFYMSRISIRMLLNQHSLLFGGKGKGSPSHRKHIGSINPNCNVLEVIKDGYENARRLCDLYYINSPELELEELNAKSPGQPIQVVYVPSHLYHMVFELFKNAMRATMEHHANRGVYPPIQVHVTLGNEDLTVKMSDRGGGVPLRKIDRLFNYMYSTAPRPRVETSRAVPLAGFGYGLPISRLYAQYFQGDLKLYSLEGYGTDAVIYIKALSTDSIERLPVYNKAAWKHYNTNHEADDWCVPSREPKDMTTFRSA

IC50 (human BCKDK [1]; [4]) | IC50 (human BCKDK [1]; [5]) | maximum BCKDK inhibition in the biochemical assay (human BCKDK [1]) | Structure (SMILES) | also measured
 |  |  | CCC1CN(Cc2ccc(-c3ccccc3-c3nnn[nH]3)cc2)c2ncccc2O1 (racemic) [racemic, 4-((2'-(1H-tetrazol-5-yl)-[1,1′-biphenyl]-4-yl)methyl)-2-ethyl-3,4-dihydro-2H-pyrido[3,2-b][1,4]oxazine] | IC50 (human BCKDK [1]; in vitro biochemical activity): 0.011 ± 0.0025 µM
 |  |  | Nc1ncnc2c1ncn2[C@@H]1O[C@H](COP(=O)(O)OP(=O)(O)OP(=O)(O)O)[C@@H](O)[C@H]1O [ATP] | Km (human BCKDK [1]; read-out: Km of ATP, determined in the biochemical assay format): 13.6 ± 0.32 µM
0.0069 ± 0.0025 µM | 0.021 ± 0.006 µM | 100% | CCC1CN(Cc2ccc(-c3ccccc3-c3nnn[nH]3)cc2)c2ncccc2O1 (centres unmarked) [compound 1, 4-((2'-(1H-tetrazol-5-yl)-[1,1′-biphenyl]-4-yl)methyl)-2-ethyl-3,4-dihydro-2H-pyrido[3,2-b][1,4]oxazine] | 
 |  |  | CCC1CN(Cc2ccc(-c3ccccc3-c3nnn[nH]3)cc2)c2ncccc2O1 (centres unmarked) [compound 1∗, 4-((2'-(1H-tetrazol-5-yl)-[1,1′-biphenyl]-4-yl)methyl)-2-ethyl-3,4-dihydro-2H-pyrido[3,2-b][1,4]oxazine] | IC50 (human BCKDK [1]; in vitro biochemical activity): 0.032 ± 2e-05 µM
205 ± 51 µM | 232 ± 28 µM |  | COc1ccc(-c2nnn[nH]2)cc1 [fragment 1, 5-(4-methoxyphenyl)-1H-tetrazole] | 
 |  |  | CCCc1nc(C(C)(C)O)c(C(=O)O)n1Cc1ccc(-c2ccccc2-c2nnn[nH]2)cc1 [olmesartan acid] | IC50 (human BCKDK [1]; read-out: In vitro IC50, Supplementary Table 1, BDK inhibition): 43.7 µM; Kd (AT1R): 0.0069 µM
25 ± 3.8 µM | 110 ± 21 µM | 100% | C[C@@H]1C[C@H]2O[C@@H]2/C=C\C=C\C(=O)Cc2c(Cl)c(O)cc(O)c2C(=O)O1 [radicicol] | Kd (human BCKDK [2]): 1.47 µM
1.7 ± 1.9 µM | 7.7 ± 4.4 µM | 100% | CCCCC(=O)N(Cc1ccc(-c2ccccc2-c2nnn[nH]2)cc1)[C@H](C(=O)O)C(C)C [valsartan] | Ki (BCKDK): 1.36 µM; IC50 (PDK4): 78 µM; IC50 [3]: 37.3 µM

Structure (SMILES) | IC50 (human BCKDK [1]; [4]) | IC50 (human BCKDK [1]; [5]) | maximum BCKDK inhibition in the biochemical assay (human BCKDK [1]) | also measured
O=C(O)c1sc2cc(Cl)ccc2c1Cl [BT2, 3,6-dichlorobenzo[b]thiophene-2-carboxylic acid] | 0.96 ± 0.33 µM | 0.9 ± 0.37 µM | ~75% | IC50 (PDK1): 79 µM
Cc1ccc(-c2ccccc2-c2nnn[nH]2)cc1 [fragment 2, 5-(4′-methyl-[1,1′-biphenyl]-2-yl)-1H-tetrazole] | 37.3 ± 7.1 µM | 38.7 ± 3.7 µM |  | 

Source: PMC9976451 (The Journal of Biological Chemistry, 2023)
